Assay results: BindingDB's records for doi:10.1021/ml100053y (2010)

Target: T1, 5-hydroxytryptamine receptor 1A (Homo sapiens, UniProt P08908)
T1 sequence (P08908 whole entry): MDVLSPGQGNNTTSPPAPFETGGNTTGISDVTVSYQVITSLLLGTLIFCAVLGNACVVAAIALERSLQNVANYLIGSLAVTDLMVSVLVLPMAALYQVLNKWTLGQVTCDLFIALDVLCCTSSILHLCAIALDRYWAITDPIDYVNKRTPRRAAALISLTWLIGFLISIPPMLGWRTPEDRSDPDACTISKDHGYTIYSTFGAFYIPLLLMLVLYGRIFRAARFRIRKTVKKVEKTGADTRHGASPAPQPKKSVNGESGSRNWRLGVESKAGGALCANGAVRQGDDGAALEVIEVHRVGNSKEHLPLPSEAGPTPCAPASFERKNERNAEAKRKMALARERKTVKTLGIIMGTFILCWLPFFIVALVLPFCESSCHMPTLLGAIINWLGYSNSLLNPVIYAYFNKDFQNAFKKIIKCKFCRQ
Test: Displacement of [3H]8-OH-DPAT from human 5HT1A receptor expressed in EBNA gene-positive HEK293 cells after 120 mins
Method in brief: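 Radioligand competition binding with [3H]-8-hydroxy-DPAT on membranes from transfected HEK-293 EBNA cells expressing h5-HT1AR. Buffer was 50 mM Tris-HCl, 0.5 mM MgSO4, pH 7.4. Ki was obtained from IC50 by the Cheng-Prusoff equation. Values are means ± SEM of 2–4 independent experiments, each run in triplicate.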

**Q.** `O=c1n(CCCCN2CCN(c3cccc4ccccc34)CC2)c(O)c2n1CCC2` [2-[4-(4-Naphthalen-1-yl-piperazin-1-yl)-butyl]-tetrahydro-pyrrolo[1,2-c]imidazole-1,3-dione] was tested. Which Ki did it give?
**A.** 2.4 nM

**Q.** With `CN(C)S(=O)(=O)c1ccc2cccc(N3CCN(CCCCn4c(O)c5n(c4=O)CCC5)CC3)c2c1` [8-{4-[4-(1,3-Dioxotetrahydro-1H-pyrrolo[1,2-c]imidazol-2(3H)-yl)butyl]piperazin-1-yl}-N,N-dimethylnaphthalene-2-sulfonamide] as the molecule, how does the Ki read?
**A.** 2.4 nM
